The term viability denotes a read-out of living cells in per cent, often relative to untreated cells.

Activity calls are given as the source filed them.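 The calls were made as follows: active = compounds whose fitted half-maximal concentration for reducing fibroblast viability is 100 µM or lower; inactive = the rest.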

We go through 62 compounds from PubChem BioAssay AID821 (SRMLSC, 2007).

The assay is described as follows: inhibition of LL 47 lung fibroblast growth, concentration-response curve, selectivity screen for endothelial cell growth inhibitor project, cellular system, ATP luminescence readout (AID 821).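 Also: 100% = median of untreated cell-only wells and 0% = no luminescence.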 The following applies: LL 47 lung fibroblast viability, ATP luminescence; at 20 µM (top of the series). In a few lines:
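assay system = LL 47 human lung fibroblasts | quantity = 1,150 cells per well | compound = dose series 0.039–20 µM final, 0.2% DMSO | incubation = overnight cell settling, then 72 h compound exposure at 37 °C | signal = CellTiter-Glo luminescence readout of viable cells | read-out basis = % viability versus median cell-only wells, four-parameter EC50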

Regarding `Cc1ccc(-n2nnnc2SCC(=O)Nc2ccc3c(c2)COC3=O)cc1C`, the viability is 94.5% (inactive). For `Cc1ccc(C)c(N2CCN(CCCNC(=O)Cn3cc4c(n3)CCCCC4)CC2)c1`, the viability is 83.3% (inactive). In the case of `COc1ccc2cc3cc(C(=O)Nc4ccc5c(c4)OCO5)oc3nc2c1`, the viability is 88.3% (inactive). In the case of `Cc1cc2nc(C3CCN(CC4COc5ccccc5O4)CC3)[nH]c2cc1C` (configuration not stated), the viability is 88.5% (inactive).

As for `Cn1c(SCC(=O)Nc2ccc(N3CCOCC3)cc2)nnc1-c1ccccc1`, the viability is 109% (inactive). With `CCCCn1c(SCC(=O)Nc2cc(NC(=O)c3ccco3)ccc2C)nc2ccccc2c1=O`, the viability was 99.3% (inactive). Consider `Cn1c(=O)c2cc(NCc3ccccc3)nnc2n(C)c1=O`, for which the viability was 100% (inactive). On to `CC1=C(SCCC#N)S/C(=C2\SC(C)=C(SCCC#N)S2)S1`, for which the viability is 112% (inactive). As to `Cc1cc(C)c2c(c1)SC1=NC(c3ccccc3)(C(F)(F)F)NC(=O)N12` (configuration not stated), the viability is 102% (inactive). On to `COc1ccc(-c2nnc(SCCc3ccccc3)n2N)cc1`, for which the viability was 113% (inactive).

For the compound `CCCCCCCCOC(=O)C1=C(C)Nc2nnnn2C1c1cccs1` (configuration not stated), the viability was 117% (inactive).

As to `O=C(Nc1nnc(-c2ccc3c(c2)CCCC3)o1)c1ccc(Cl)cc1Cl`, the viability was 95.8% (inactive). For the compound `CCOC(=O)c1ccc(NC(=O)c2c(C)[nH]c(C(=O)OCC)c2C)cc1`, the viability is 103% (inactive). Consider `CCN(CC(O)Cn1c2ccccc2c2ccccc21)S(=O)(=O)c1ccc(C)cc1` (configuration not stated), for which the viability is 96.4% (inactive). Take `Cn1c(=O)c2c(ncn2CC(=O)Nc2nc(-c3ccccc3Cl)cs2)n(C)c1=O`: the viability is 110% (inactive). As to `O=[N+]([O-])c1cccnc1N1CCC(c2cc(-c3cccc(C(F)(F)F)c3)n[nH]2)CC1`, the viability is 102% (inactive). For the compound `CC1=C(C(=O)OC2CCCCCCC2)C(c2cc3c(cc2Br)OCO3)CC(=O)N1` (configuration not stated), the viability is 82.2% (inactive). Regarding `CCOC(=O)c1c(NC(=O)COc2ncnc3sccc23)sc2c1CCC2`, the viability is 83.6% (inactive).

Turning to `CCCCCCOC(=O)C(C#N)c1nc2ccccc2nc1N1CCN(C)CC1` (configuration not stated), the viability is 90.4% (inactive). As to `Cc1nc(C)c(-c2csc(Nc3cccnc3)n2)s1`, the viability is 87.8% (inactive). With `CCOC(=O)c1ccc2c(c1)NC(=O)C(N1CCN(c3ccc(OC)cc3)CC1)S2` (configuration not stated), the viability is 84.9% (inactive). For `COc1ccc(Cl)cc1N1CCN(CCNC(=O)Nc2ccccc2C)CC1` the value was 101% (inactive); for `Cc1cc(/C=N/n2cnnc2)c(C)n1-c1ccc(OCc2ccc(Cl)cc2Cl)cc1`, 86.5% (inactive).

In the case of `CCOc1ccc(-c2nn3c(-c4ccccc4)nnc3s2)cc1`, the viability is 113% (inactive). Consider `Cn1nnc(NC(=O)CSc2ccc(Cl)cc2)n1`, for which the viability is 125% (inactive). For `N#Cc1nc(-c2ccc(OCc3ccccc3)cc2)oc1NCCCn1ccnc1` the value was 92.9% (inactive); for `Cn1c(CNc2cccc(Cl)c2)nnc1SCC(=O)OC1CCCCC1`, 86.7% (inactive). With `Cc1ccc(Cn2nc(C)c(NC(=O)c3cc(-c4ccc5c(c4)OCO5)on3)c2C)cc1`, the viability is 106% (inactive).

For `Cc1ccc(-c2nnc(N3CCN(C(=O)CSc4ncn[nH]4)CC3)c3ccccc23)cc1`, the viability is 102% (inactive).

`Cc1ccc2c(c1)c1c(n2CC(O)Cn2c(C)nc3ccccc32)/C(=N\O)CCC1` (configuration not stated): the viability is 89.6% (inactive). For `CC(C(=O)N1CCOCC1)N1C(=O)c2ccccc2C1=O` (configuration not stated) the value was 117% (inactive). On to `C=CCN1C(=Nc2cccnc2)SCC1(O)c1ccc(C)cc1` (configuration not stated), for which the viability is 86.4% (inactive). In the case of `C/C(CC1CC2=C(CC1(C)C)C(C)(C)CCC2)=N\NC(N)=S` (configuration not stated), the viability was 87.7% (inactive).

Turning to `C=CCn1c(SCC(=O)NC(=O)NCc2ccco2)nc2sc(CC)cc2c1=O`, the viability was 87.4% (inactive). The value for `Cc1ccc2[nH]c3c(N4CCN(Cc5ccc6c(c5)OCO6)CC4)ncnc3c2c1` was 88.1% (inactive). As to `CCCc1c(C)c2cc(C)ccc2[nH]c1=O`, the viability is 110% (inactive). In the case of `Cc1ccc2c(c1)c1cccc3c1n2CCN3CCC(N)=O`, the viability is 89% (inactive). As to `CCOC(=O)c1c(C)[nH]c(C(=O)OC/C(O)=C(\C#N)c2nc3ccccc3[nH]2)c1C`, the viability was 113% (inactive).

Regarding `CC(=O)n1cc(-c2ccncc2)c2ccccc21`, the viability is 98.4% (inactive).

With `Cc1nn(Cc2ccc(Cl)c(Cl)c2)c(C)c1NC(=O)c1cc(-c2ccc3c(c2)OCO3)on1`, the viability was 94.2% (inactive). Regarding `COc1ccc(-n2c(SCC(=O)Nc3sc4c(c3C#N)CCCC4)nnc2-c2ccc(O)cc2)cc1`, the viability was 94.1% (inactive). Regarding `Clc1ccc(-c2nc(NCCN3CCOCC3)c3ccccc3n2)cc1`, the viability is 83.1% (inactive). Consider `CCCC1(CCC)NC(=O)N(CC(=O)Nc2ccccc2OC)C1=O`, for which the viability was 92.2% (inactive). `CCCSc1nc2c(cnn2-c2ccc(C)cc2)c(=O)[nH]1`: the viability is 93.1% (inactive). For the compound `OCCN1CCN(c2nc(-c3ccccc3)c3cc(Cl)ccc3n2)CC1`, the viability is 85% (inactive). `Cc1ccc(S(=O)(=O)c2c(C)nn(C(C)(C)C)c2OC(=O)c2ccc(Br)o2)cc1`: the viability was 103% (inactive). As to `O=C(Nc1ccc2c(c1)OCO2)c1cc(C2CC2)on1`, the viability was 104% (inactive). Take `Cc1cccc(C)c1N1CCN(c2ccc3nnc(C(F)(F)F)n3n2)CC1`: the viability was 81.7% (inactive).

As to `O=C(CSc1nnc(-c2cccs2)n1-c1ccccc1)Nc1ccccc1`, the viability was 90.4% (inactive). The value for `Cc1cc(/C=C2\C(=N)N3C(SCc4ccccc4)=NSC3=NC2=O)c(C)n1Cc1ccccc1` was 92.2% (inactive).

On to `CCc1cc(-c2n[nH]c(C)c2Oc2ccc(C(C)C)cc2)c(O)cc1O`, for which the viability was 85.5% (inactive). Turning to `Cc1ccc(/C=C/C(=O)c2ccccc2)cc1`, the viability is 85.6% (inactive). The value for `Cn1cc(SCC(=O)Nc2nc3ccccc3s2)c2ccccc21` was 82.4% (inactive); that for `CC(C)OC(=O)NCCOC(=O)Nc1cccc(Cl)c1` was 103% (inactive).

With `COc1ccccc1N1CCN(C(=O)c2ccc(Br)s2)CC1`, the viability is 103% (inactive). For the compound `COC(=O)/C(=C\Nc1ccc(Cl)cc1Cl)NC(=O)c1ccc(Cl)cc1Cl`, the viability was 96% (inactive). The value for `Cn1c(=O)cc(SCC(=O)NCC2COc3ccccc3O2)c2ccccc21` (configuration not stated) was 104% (inactive). Turning to `COc1cc2c(N3CCOCC3)cc(O)c(CC(=O)Nc3ccccc3)c2cc1OC`, the viability is 95.9% (inactive). As for `COC(=O)c1sccc1NC(=O)c1ccc2c(c1)OCO2`, the viability was 103% (inactive). As for `CC(/C=N/n1cnnc1)=C\c1ccccc1`, the viability was 109% (inactive). `Cc1cc(C)n(-c2nc(NCCCO)c3c4c(sc3n2)CCCC4)n1`: the viability was 88.8% (inactive). Consider `Cc1cccc(N2CCN(C(=O)c3ccc4nc(-c5ccco5)c(-c5ccco5)nc4c3)CC2C)c1` (configuration not stated), for which the viability was 105% (inactive).
